Source: ChEMBL document CHEMBL4513216, “Probing the Open Global Health Chemical Diversity Library for Multistage-Active Starting Points for Next-Generation Antimalarials” (ACS Infect Dis, 2020)

Assay: Toxicity liver stage against HepG2, at 10uM
Type: cell-based
Parameters: test concentration 10 uM, cell line HepG2-A16-CD81EGFP
Settings: human, HepG2-A16-CD81EGFP cells; read-out: INHIBITION
Method in brief: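 Uninfected HepG2-A16-CD81EGFP cells, 3 × 10^3 per well, 1536-well, plated on prespotted compound at 10 μM final, parasite-free screening media added to match infected plates; puromycin 10 μM positive, DMSO 0.5% negative; run in parallel with 48 h PbLuc assay at 37 °C, 5% CO2; viability by CellTiter-Glo luminescence, normalized to controls.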

Point of comparison: Nc1ncccc1CN1CCCn2nc(CCC(=O)NC3CC3)cc2C1, cytotoxicity at 10 µM 1.45%. Against it:
- Cn1cc(CN2CCC3(CC2)CCN(Cc2ccccn2)CC3)cn1 — higher, 9.84%
- COc1cccc(SCC(=O)N2CCC(N3CCCC3=O)CC2)c1 — lower, -9.41%
- Fc1cccc(CN2CCC(c3n[nH]c4ncccc34)CC2)c1F — lower, -2.86%
- O=C(O)c1ccccc1C1CCN(C2CCN(c3ccccc3)CC2)C1 (stereo unspecified) — lower, -14.5%
- CC(=O)Nc1nc(C(=O)NCc2ccc(N3CCCCC3)cc2)cs1 — lower, -2.75%
- CC(C)CCC(=O)NCc1ccc(N2CCCCC2)cc1 — higher, 7.89%
- CCN1CCC2(CC1)CC(NC(=O)c1csnn1)c1ccccc1O2 (stereo unspecified) — lower, -116%
- O=C(Nc1cnc2n1CCCC2)c1cccc(-n2cnnc2)c1 — lower, -4.34%
- COC(=O)c1cccc(S(=O)(=O)NCc2cccnc2N(C)C)c1 — higher, 5.68%
- CN(Cc1nccn1C)C(CO)c1cccc(Br)c1 (stereo unspecified) — lower, -1.29%
- OCc1ccc(CN(CCCn2ccnc2)Cc2ccncc2)o1 — lower, -4.41%
- Cc1cnn(CC2CCCN2C(=O)CCc2ccncc2)c1 (stereo unspecified) — lower, -10.6%
- N#Cc1c(F)cccc1N1CCN(S(=O)(=O)c2cccs2)CC1 — higher, 14.2%
- CC(C)(C)OC(=O)NCC1CCCCN1Cc1cccnc1 (stereo unspecified) — lower, -0.502%
- CC(NC(=O)CCC(=O)c1cccs1)c1nnc2n1CCC2 (stereo unspecified) — lower, -15.1%
- CN(Cc1ccc(-n2cccn2)cc1)Cc1cnc(N(C)C)nc1 — lower, -1.28%
- Fc1cccc(N2CCc3ncnc(C4CC4)c3CC2)c1 — higher, 11.9%
- NC(=O)C1CCN(C(=O)NCc2ccc(-c3ccn[nH]3)cc2)CC1 — lower, -1.73%
- CCc1nc(CNc2nc3c(s2)c(C)nn3C)cs1 — lower, -72%
- CC(Cc1cccnc1)Nc1ncnc2cccc(F)c12 (stereo unspecified) — higher, 26.3%
- CC(NCC1CCN(CCO)CC1)c1ccc(OC(F)(F)F)cc1 (stereo unspecified) — lower, -15.1%
- CC(=O)N1CCCC(c2nnc3n2CCN(C(=O)C2CCCCC2)C3)C1 (stereo unspecified) — lower, 0.685%
- O=C1CC(NCc2ncc[nH]2)CN1CCc1cccc(Cl)c1 (stereo unspecified) — lower, -0.745%
- Cc1cc(CN2CCCC2)cc(Oc2ccc(C(F)(F)F)cn2)c1 — lower, -9.72%
- O=C([C@@H]1CCCO1)N1CCN(Cc2ccncc2)c2ncccc2C1 — lower, -95.7%
- O=C1CO[C@H]2CN(Cc3cccnc3)C[C@H]2N1 — lower, -4%
- CN(C(=O)CN1CCC(c2cc3ccccc3[nH]2)CC1)C1CC1 — higher, 1.95%
- Cc1oc(CNC(=O)Cc2ccccc2Cl)cc1C(=O)O — lower, 0.723%
- CC(C)N1CCC(c2cccc(C(=O)N(C)C)n2)CC1 — higher, 9.23%
- Cc1ccccc1-n1cnc(Cl)c1C(=O)O — lower, -4.11%
- CCS(=O)(=O)N1CCC(Nc2ccc(C#N)cc2F)CC1 — higher, 5.65%
- CCCc1cc(=O)[nH]c2nnc(SCC(=O)OCC)n12 — higher, 10.8%
- O=C(c1ccc[nH]1)N1CCO[C@H]2CC(COCc3ccccn3)C[C@@H]21 (stereo partly specified) — lower, 0.718%
- COCCCNc1cc(C)nn2cnnc12 — higher, 6%
- CC(NC(=O)c1cc(-c2cccc(Cl)c2)no1)C(=O)N(C)C (stereo unspecified) — lower, -2.16%
- CC(=O)N1CCN(C(=O)CCOc2ccc(C(C)C)cc2)CC1 — lower, -6.51%
- NC(=O)CN1CC2(CCC1=O)CCN(Cc1cc(F)cc(F)c1)CC2 — higher, 7.1%
- O=S(=O)(N1CCCC1)N1CCc2sccc2C1 — higher, 1.7%
- CC(C)[C@@H]1CN(C(=O)C2(c3ccccc3)CC2)C[C@H]1C(=O)O — higher, 3.61%
- O=C(O)c1csc(S(=O)(=O)N2CCCc3cccc(OC(F)F)c32)c1 — lower, -13.5%
- Cc1noc(-c2ccnc(N3CCC(N4CCCC4)CC3)c2)n1 — lower, 0.409%
- CC(=O)c1cc(CC(=O)N2CCN(CCOc3ccccc3)CC2)cs1 — lower, -5.48%
- Cc1nc(C)c2c(n1)CCN(Cc1ccco1)CC2 — lower, -0.141%
- CCc1c(C(=O)N2CCN(CC(N)=O)CC2)cnn1C(C)(C)C — lower, -1.77%
- CC(c1ccco1)N(C(=O)c1cccc(C#N)c1)C1CC1 (stereo unspecified) — lower, 1.18%
